According to ChEMBL document CHEMBL5058577, “EUbOPEN Chemogenomics Library 2 (Multiplex)” (2022):

Tested on: HEK-293T
Assay: Multiplex assay against HEK293T
Format: toxicity, cell-based
Details: human
How it was run: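 Imaging took place on a CQ1 microscope at 37°C and 5% CO2 once compound had been added to live cells stained at seeding with Hoechst33342, BioTracker Green Microtubule Cytoskeleton Dye, MitoTracker Red and Annexin V Alexa Fluor 680. CellPathfinder machine-learning gating classed cells as Hoechst high-intensity objects or normal cells, classed normal cells as having healthy, pyknosed or fragmented nuclei, and classed pyknosed cells as mitotic or apoptotic. Tubulin, mitochondrial-mass and membrane-permeability phenotypes are per cents of the healthy-nucleus cells.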

[1] = 12 h, 1 µM, compound concentration 1 uM, replicate 1
[2] = 12 h, 1 µM, compound concentration 1 uM, replicate 2
[3] = 12 h, 10 µM, compound concentration 10 uM, replicate 1
[4] = 12 h, 10 µM, compound concentration 10 uM, replicate 2
[5] = 24 h, 1 µM, compound concentration 1 uM, replicate 1
[6] = 24 h, 1 µM, compound concentration 1 uM, replicate 2
[7] = 24 h, 10 µM, compound concentration 10 uM, replicate 1
[8] = 24 h, 10 µM, compound concentration 10 uM, replicate 2
[9] = 48 h, 1 µM, compound concentration 1 uM, replicate 1
[10] = 48 h, 1 µM, compound concentration 1 uM, replicate 2
[11] = 48 h, 10 µM, compound concentration 10 uM, replicate 1
[12] = 48 h, 10 µM, compound concentration 10 uM, replicate 2

COCCCN1CCC(NC(=O)c2cc(Cl)c(N)c3c2OCC3)CC1 [PRUCALOPRIDE]
Population Apoptotic (%) [1]: 22% | Population Fragmented Nuclei (%) [1]: 10% | Population Healthy Nuclei (%) [1]: 80% | Population Hoechst High Intensity Objects (%) [1]: 8% | Population Membrane Permeable-Phenotype (%) [1]: 0% | Population Mitochondria Different-Phenotype (%) [1]: 36% | Population Mitotic Cells (%) [1]: 77% | Population Normal (%) [1]: 91% | Population Pyknosed Nuclei (%) [1]: 9% | Population Tubulin-Different-Phenotype (%) [1]: 21% | Total Cell Count [1]: 416 | Population Apoptotic (%) [2]: 31% | Population Fragmented Nuclei (%) [2]: 4% | Population Healthy Nuclei (%) [2]: 82% | Population Hoechst High Intensity Objects (%) [2]: 7% | Population Mitochondria Different-Phenotype (%) [2]: 59% | Population Mitotic Cells (%) [2]: 68% | Population Normal (%) [2]: 92% | Population Pyknosed Nuclei (%) [2]: 12% | Population Tubulin-Different-Phenotype (%) [2]: 16% | Total Cell Count [2]: 397 | Population Apoptotic (%) [3]: 37% | Population Fragmented Nuclei (%) [3]: 8% | Population Healthy Nuclei (%) [3]: 74% | Population Hoechst High Intensity Objects (%) [3]: 4% | Population Membrane Permeable-Phenotype (%) [3]: 0% | Population Mitochondria Different-Phenotype (%) [3]: 59% | Population Mitotic Cells (%) [3]: 62% | Population Normal (%) [3]: 95% | Population Pyknosed Nuclei (%) [3]: 17% | Population Tubulin-Different-Phenotype (%) [3]: 43% | Total Cell Count [3]: 421 | Population Apoptotic (%) [4]: 56% | Population Fragmented Nuclei (%) [4]: 10% | Population Healthy Nuclei (%) [4]: 72% | Population Hoechst High Intensity Objects (%) [4]: 10% | Population Mitochondria Different-Phenotype (%) [4]: 75% | Population Mitotic Cells (%) [4]: 43% | Population Normal (%) [4]: 89% | Population Tubulin-Different-Phenotype (%) [4]: 35% | Total Cell Count [4]: 261 | Population Apoptotic (%) [5]: 20% | Population Fragmented Nuclei (%) [5]: 11% | Population Healthy Nuclei (%) [5]: 78% | Population Hoechst High Intensity Objects (%) [5]: 5% | Population Membrane Permeable-Phenotype (%) [5]: 1% | Population Mitochondria Different-Phenotype (%) [5]: 18% | Population Mitotic Cells (%) [5]: 79% | Population Normal (%) [5]: 94% | Population Pyknosed Nuclei (%) [5]: 10% | Population Tubulin-Different-Phenotype (%) [5]: 14% | Total Cell Count [5]: 590 | Population Apoptotic (%) [6]: 28% | Population Fragmented Nuclei (%) [6]: 8% | Population Healthy Nuclei (%) [6]: 84% | Population Hoechst High Intensity Objects (%) [6]: 4% | Population Membrane Permeable-Phenotype (%) [6]: 0% | Population Mitochondria Different-Phenotype (%) [6]: 39% | Population Mitotic Cells (%) [6]: 71% | Population Normal (%) [6]: 95% | Population Pyknosed Nuclei (%) [6]: 6% | Population Tubulin-Different-Phenotype (%) [6]: 10% | Total Cell Count [6]: 546 | Population Apoptotic (%) [7]: 28% | Population Fragmented Nuclei (%) [7]: 8% | Population Healthy Nuclei (%) [7]: 77% | Population Hoechst High Intensity Objects (%) [7]: 4% | Population Membrane Permeable-Phenotype (%) [7]: 0% | Population Mitochondria Different-Phenotype (%) [7]: 48% | Population Mitotic Cells (%) [7]: 71% | Population Normal (%) [7]: 95% | Population Pyknosed Nuclei (%) [7]: 13% | Population Tubulin-Different-Phenotype (%) [7]: 32% | Total Cell Count [7]: 531 | Population Apoptotic (%) [8]: 50% | Population Fragmented Nuclei (%) [8]: 13% | Population Healthy Nuclei (%) [8]: 73% | Population Hoechst High Intensity Objects (%) [8]: 9% | Population Mitochondria Different-Phenotype (%) [8]: 51% | Population Mitotic Cells (%) [8]: 50% | Population Normal (%) [8]: 90% | Population Pyknosed Nuclei (%) [8]: 12% | Population Tubulin-Different-Phenotype (%) [8]: 25% | Total Cell Count [8]: 341 | Population Apoptotic (%) [9]: 24% | Population Fragmented Nuclei (%) [9]: 15% | Population Healthy Nuclei (%) [9]: 76% | Population Hoechst High Intensity Objects (%) [9]: 2% | Population Membrane Permeable-Phenotype (%) [9]: 1% | Population Mitochondria Different-Phenotype (%) [9]: 16% | Population Mitotic Cells (%) [9]: 75% | Population Normal (%) [9]: 97% | Population Pyknosed Nuclei (%) [9]: 7% | Population Tubulin-Different-Phenotype (%) [9]: 11% | Total Cell Count [9]: 1001 | Population Apoptotic (%) [10]: 21% | Population Fragmented Nuclei (%) [10]: 11% | Population Healthy Nuclei (%) [10]: 81% | Population Hoechst High Intensity Objects (%) [10]: 1% | Population Membrane Permeable-Phenotype (%) [10]: 0% | Population Mitochondria Different-Phenotype (%) [10]: 15% | Population Mitotic Cells (%) [10]: 78% | Population Normal (%) [10]: 98% | Population Pyknosed Nuclei (%) [10]: 6% | Population Tubulin-Different-Phenotype (%) [10]: 9% | Total Cell Count [10]: 832 | Population Apoptotic (%) [11]: 20% | Population Fragmented Nuclei (%) [11]: 16% | Population Healthy Nuclei (%) [11]: 77% | Population Hoechst High Intensity Objects (%) [11]: 1% | Population Membrane Permeable-Phenotype (%) [11]: 1% | Population Mitochondria Different-Phenotype (%) [11]: 32% | Population Mitotic Cells (%) [11]: 79% | Population Normal (%) [11]: 98% | Population Pyknosed Nuclei (%) [11]: 6% | Population Tubulin-Different-Phenotype (%) [11]: 16% | Total Cell Count [11]: 772 | Population Apoptotic (%) [12]: 35% | Population Healthy Nuclei (%) [12]: 75% | Population Hoechst High Intensity Objects (%) [12]: 3% | Population Membrane Permeable-Phenotype (%) [12]: 0% | Population Mitochondria Different-Phenotype (%) [12]: 31% | Population Mitotic Cells (%) [12]: 64% | Population Normal (%) [12]: 96% | Population Pyknosed Nuclei (%) [12]: 7% | Population Tubulin-Different-Phenotype (%) [12]: 15% | Total Cell Count [12]: 528
